Published values from different studies.
Compare with care: the assays were run in different laboratories.
DRD3: D(3) dopamine receptor (DRD3, Homo sapiens, UniProt P35462)
MDM4: Protein Mdm4 (MDM4, Homo sapiens, UniProt O15151)
GLP1R: Glucagon-like peptide 1 receptor (GLP1R, Homo sapiens, UniProt P43220)

CCCC[C@@H](NC(=O)[C@@H](N)Cc1ccc(O)cc1)C(=O)NCC(=O)N[C@@H](Cc1ccc(F)cc1)C(=O)N(C)CCC[C@@]1(c2ccc(F)cc2)OCc2cc(C#N)ccc21  Ki (DRD3; ligand displacement; radioligand): 4300 nM
CSCC[C@H](NC(=O)[C@H](CCC(=O)O)NC(=O)[C@@H]1CCCN1C(=O)[C@@H](NC(=O)[C@@H]1CCCN1)[C@@H](C)O)C(=O)N[C@@H](CCCNC(=N)N)C(=O)N[C@@H](CCC(=O)O)C(=O)N[C@@H](CCCCN)C(=O)N[C@@H](CC(C)C)C(=O)N[C@H]1CSSC[C@@H]2NC(=O)[C@@H](NC(=O)[C@H](CC(C)C)NC(=O)[C@@H](NC(=O)[C@H](CCC(N)=O)NC(=O)[C@H](CC(C)C)NC(=O)[C@H](CC(=O)O)NC(=O)[C@@H]3CCC(=O)N3)[C@@H](C)O)CSSC[C@H](NC(=O)CNC(=O)[C@H](CC(=O)O)NC(=O)[C@H]([C@@H](C)O)NC2=O)C(=O)N[C@@H](CO)C(=O)N[C@@H](CCSC)C(=O)N[C@@H]([C@@H](C)O)C(=O)N[C@@H](CC(=O)O)C(=O)N[C@@H](CC(C)C)C(=O)N[C@@H](CO)C(=O)N[C@@H](C)C(=O)N[C@@H](CC(C)C)C(=O)N[C@H](C(=O)O)CSSC[C@@H](C(=O)NCC(=O)NCC(=O)N2CCC[C@H]2C(=O)N[C@@H](CCCNC(=N)N)C(=O)N[C@@H](Cc2c[nH]c3ccccc23)C(=O)N[C@@H](CO)C(=O)N[C@H](C(=O)N[C@@H](CCC(=O)O)C(=O)N[C@@H](C)C(=O)O)[C@@H](C)O)NC(=O)[C@H](C(C)C)NC(=O)[C@H](CCCNC(=N)N)NC(=O)[C@H](C(C)C)NC(=O)[C@H](CC(C)C)NC(=O)[C@H](C)NC(=O)[C@H](CCCNC(=N)N)NC(=O)[C@H](C(C)C)NC(=O)[C@H](Cc2ccccc2)NC(=O)[C@H](Cc2c[nH]cn2)NC(=O)[C@H](Cc2c[nH]cn2)NC(=O)CNC1=O  Ki (Relaxin receptor 2 (RXFP2, Homo sapiens, UniProt Q8WXD0); ligand displacement in cells): 0.708 nM
COc1ncccc1-c1cnn2ccc(N3CCN(C(=O)OC(C)C)CC3)nc12  IC50 (Glutamate NMDA receptor; GRIN1/GRIN2B (GRIN1/GRIN2B, Homo sapiens, UniProt Q05586+Q13224); ion current; inhibitor): > 25000 nM
CC(C)[C@@H]1NC(=O)[C@H](CO)NC(=O)[C@H](CO)NC(=O)[C@H](CO)N(C)C(=O)[C@H](CC(=O)O)NC(=O)[C@H](CO)NC(=O)[C@H](Cc2ccccc2)NC(=O)CSC[C@@H](C(=O)NCC(N)=O)NC(=O)[C@H](CC(N)=O)NC(=O)[C@H](CCCNC(=N)N)NC(=O)[C@H](C)NC(=O)[C@H](Cc2ccc(-c3ccccc3)cc2)NC(=O)[C@H](CC(N)=O)NC(=O)[C@@H]2CCCN2C1=O  IC50 (MDM4; ligand displacement; TR-FRET): > 10000 nM
Nc1c(S(=O)(=O)O)cc(Nc2ccc(Nc3nc(Cl)nc(Nc4cccc(S(=O)(=O)O)c4)n3)c(S(=O)(=O)O)c2)c2c1C(=O)c1ccccc1C2=O  IC50 (Pantothenate kinase 3 (PANK3, Homo sapiens, UniProt Q9H999); enzyme activity; inhibitor; ATP luminescence): 1300 nM
CC(C)[C@@H]1NC(=O)[C@H](CO)NC(=O)[C@H](CO)NC(=O)[C@H](CO)N(C)C(=O)[C@H](CC(=O)O)NC(=O)[C@H](CO)NC(=O)[C@H](Cc2ccccc2)NC(=O)CSC[C@@H](C(=O)NCC(N)=O)NC(=O)[C@H](CC(N)=O)NC(=O)[C@H](CCCNC(=N)N)NC(=O)[C@H](Cc2ccc(-c3ccccc3)cc2)NC(=O)[C@H](Cc2ccc(-c3ccccc3)cc2)NC(=O)[C@H](CC(N)=O)NC(=O)[C@@H]2CCCN2C1=O  IC50 (MDM4; ligand displacement; TR-FRET): 835 nM
CC[C@H](C)[C@H](NC(=O)[C@H](CC(C)C)NC(=O)[C@H](Cc1c[nH]c2ccccc12)NC(=O)[C@H](CCCCN)NC(=O)[C@H](CC(C)C)NC(=O)[C@H](Cc1ccccc1)NC(=O)[C@H](CCC(=O)O)NC(=O)[C@H](CCC(N)=O)NC(=O)[C@@H](NC(=O)[C@H](C)NC(=O)[C@H](CC(C)C)NC(=O)[C@H](CC(=O)O)NC(=O)[C@H](CC(=O)O)NC(=O)[C@H](CC(C)C)NC(=O)[C@H](CC(C)C)NC(=O)[C@H](CCCCN)NC(=O)[C@H](CC(N)=O)NC(=O)[C@H](Cc1ccc(O)cc1)NC(=O)[C@H](CC(=O)O)NC(=O)[C@H](CO)NC(=O)[C@@H](NC(=O)[C@H](Cc1ccccc1)NC(=O)[C@@H](NC(=O)CNC(=O)[C@H](CC(=O)O)NC(=O)[C@H](C)NC(=O)[C@@H](N)Cc1c[nH]cn1)[C@@H](C)O)[C@@H](C)O)[C@@H](C)O)C(=O)N[C@@H](CC(N)=O)C(=O)N[C@@H](CCC(N)=O)C(=O)N[C@@H](CCCCN)C(=O)N[C@H](C(=O)N[C@H](C(=O)N[C@@H](CCC(N)=O)C(=O)O)[C@@H](C)O)C(C)C  EC50 (GLP1R; reporter gene; agonist; luciferase): 1.5 nM
CSc1nc(N[C@H](C(C)C)C2CC2)c2ncn([C@H]3[C@H](O)[C@H](O)[C@]4(CO)C[C@H]34)c2n1  Ki (DRD3; ligand displacement; radioligand): 2230 nM
CP(=O)(O)CCC(N)C(=O)O (racemic)  Ki (Glutamine synthetase (glnA, Escherichia coli K-12, UniProt P0A9C5); enzyme activity; inhibitor): 800 nM
C[C@@H](NC(=O)[C@@H](N)Cc1ccc(O)cc1)C(=O)NCC(=O)N[C@@H](Cc1ccccc1)C(=O)N(C)CCC[C@@]1(c2ccc(F)cc2)OCc2cc(C#N)ccc21  Ki (DRD3; ligand displacement; radioligand): > 10000 nM
CN(C)CCCN1c2ccccc2Sc2ccccc21  IC50 (DRD3; ligand displacement; radioligand): 75 nM
CC(C)C[C@H](NC(=O)[C@H](Cc1c[nH]c2ccccc12)NC(=O)[C@H](C)NC(=O)[C@@H](NC(=O)[C@H](Cc1ccccc1)NC(=O)[C@H](CO)NC(=O)[C@H](CCC(N)=O)NC(=O)[C@H](C)NC(=O)[C@H](C)NC(=O)[C@H](CCC(N)=O)NC(=O)[C@H](CC(=O)O)NC(=O)[C@H](CCC(N)=O)NC(=O)[C@H](CC(C)C)NC(=O)[C@H](Cc1ccc(O)cc1)NC(=O)[C@H](CO)NC(=O)[C@H](CO)NC(=O)[C@@H](NC(=O)[C@H](CC(=O)O)NC(=O)[C@H](CO)NC(=O)[C@@H](NC(=O)[C@H](Cc1ccc(O)cc1)NC(=O)[C@@H](NC(=O)CNC(=O)[C@H](CCC(=O)O)NC(=O)[C@H](C)NC(=O)[C@@H](N)Cc1c[nH]cn1)[C@@H](C)O)[C@@H](C)O)C(C)C)C(C)C)C(=O)N[C@@H](CCCCN)C(=O)N[C@@H](CO)C(=O)NCC(=O)N[C@@H](CCC(N)=O)C(=O)N1CCC[C@H]1C(=O)O  EC50 (GLP1R; reporter gene; agonist; luciferase): 29.5 nM
CC(C)[C@H](NC(=O)[C@@H]1CSSC(C)(C)[C@H](NC(=O)[C@@H](N)CC(=O)O)C(=O)N[C@@H](Cc2ccccc2)C(=O)N[C@H](Cc2c[nH]c3ccccc23)C(=O)N[C@@H](CCCN)C(=O)N[C@@H](Cc2ccc(N)cc2)C(=O)N1)C(=O)O  Ki (Urotensin-2 receptor (UTS2R, Homo sapiens, UniProt Q9UKP6); ligand displacement; radioligand; cell membranes): 2.69 nM
CC[C@H](C)[C@H](NC(=O)[C@H](Cc1ccccc1)NC(=O)[C@H](CC(=O)O)NC(=O)[C@H](CCCCN)NC(=O)[C@H](C)NC(=O)[C@H](C)NC(=O)[C@H](CCC(N)=O)NC(=O)CNC(=O)[C@H](CCC(=O)O)NC(=O)[C@H](CC(C)C)NC(=O)[C@H](Cc1ccc(O)cc1)NC(=O)[C@H](CO)NC(=O)[C@H](CO)NC(=O)[C@@H](NC(=O)[C@H](CC(=O)O)NC(=O)[C@H](CO)NC(=O)[C@@H](NC(=O)[C@H](Cc1ccc(O)cc1)NC(=O)[C@@H](NC(=O)CNC(=O)[C@H](CC(=O)O)NC(=O)[C@H](C)NC(=O)[C@@H](N)Cc1c[nH]cn1)[C@@H](C)O)[C@@H](C)O)[C@@H](C)CC)C(=O)N[C@@H](C)C(=O)N[C@@H](Cc1c[nH]c2ccccc12)C(=O)N[C@@H](CC(C)C)C(=O)N[C@@H](CCSC)C(=O)N[C@@H](CC(N)=O)C(=O)NCC(=O)N[C@@H](CCCNC(=N)N)C(=O)NCC(=O)O  EC50 (GLP1R; reporter gene; agonist; luciferase): 0.583 nM
CC(CCc1ccc(O)cc1)NCCc1ccc(O)c(O)c1 (stereo not drawn)  IC50 (DRD3; ligand displacement; radioligand): 530 nM
